pIC50: −log10 of the molar value. The source made the active and inactive calls. No cut-off for these calls is given here.
Experiments:
A549 [1] = assay: Induction of apoptosis in human A549 cells assessed as cytochrome-c release after 4 to 12 hrs by spectrophotometry; type: functional, cell-based
A-375 [2] = assay: Induction of apoptosis in human A375 cells assessed as induction of nuclear changes with DNA fragmentation at 1 uM by Hoechst 33342 nuclear staining based assay; type: functional, cell-based
In short: (§1)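 Hoechst 33342 nuclear staining of treated A549 or A375 cells. Nuclear condensation and fragmentation were examined by fluorescence microscopy against untreated control.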

A549 [3] = assay: Suppression of cell number in human A549 cells at 20 uM by phase contrast microscopy; type: functional, cell-based
A549 [4] = assay: Induction of apoptosis related protein expression in human A549 cells assessed as increase in HSP60 expression at 20 uM incubated for 12 hrs by apoptosis antibody array; type: functional, cell-based
A549 [5] = assay: Induction of apoptosis in human A549 cells assessed as cytochrome-c release after 3 to 4 hrs by Raman spectral imaging analysis; type: functional, cell-based
A-375 [6] = assay: Induction of cell cycle arrest in human A375 cells assessed as accumulation at S phase at 10 nM by propodium iodide staining based flow cytometric analysis; type: functional
In short: (§2)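 DNA was stained with propidium iodide and analysed by flow cytometry. Histograms give the fraction of cells in G0/G1, S and G2/M phases.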

A-375 [7] = assay: Induction of DNA fragmentation in human A375 cells after 3 hrs by chemometec-DNA fragmentation assay relative to control; type: functional, cell-based
A549 [8] = assay: Induction of apoptosis in human A549 cells at 1 uM by acridine orange-ethidium bromide assay; type: functional, cell-based
In short: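 Cells were treated at 1 µM and then stained with acridine orange-ethidium bromide. Apoptosis was scored by fluorescence microscopy as a colour shift from green to yellow/red.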

[9] = Antioxidant activity at 1 to 1000 ug/ml incubated for 90 mins by FRAP assay; type: functional
A549 [10] = assay: Induction of apoptosis in human A549 cells assessed as necrosis cells level at 1 uM incubated for 24 hrs by FITC-Annexin V staining based assay (reference value: 0.3%); type: functional
A549 [11] = assay: Induction of apoptosis in human A549 cells assessed as increase in caspase-9 levels at 1 uM incubated for 12 hrs by spectrofluorometry; type: functional, cell-based
A549 [12] = assay: Induction of apoptosis related protein expression in human A549 cells assessed as increase in Bim expression at 20 uM incubated for 12 hrs by apoptosis antibody array; type: functional, cell-based
A549 [13] = assay: Cytotoxicity in human A549 cells assessed as reduction in cell proliferation at 0.001 to 100 uM incubated for 24 to 48 hrs by BrdU incorporation assay; type: functional, cell-based
In short: (§3)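 BrdU incorporation assay read colorimetrically. Absorbance of the developed colour is proportional to the BrdU incorporated into cells, taken as a measure of proliferation.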

A-375 [14] = assay: Suppression of cell number in human A375 cells at 20 uM by phase contrast microscopy; type: functional, cell-based
A549 [15] = assay: Induction of morphological changes in human A549 cells assessed as induction of membrane breakage, blebbing and leakage of intracellular components at 1 uM by atomic force microscopy; type: functional, cell-based
A-375 [16] = assay: Induction of apoptosis in human A375 cells assessed as increase in caspase-8 levels at 1 uM incubated for 12 hrs by spectrofluorometry; type: functional, cell-based
A549 [17] = assay: Induction of DNA damage in human A549 cells by SERS spectral analysis; type: functional, cell-based
A549 [18] = assay: Induction of apoptosis related protein expression in human A549 cells assessed as increase in Cyt-c expression at 20 uM incubated for 12 hrs by apoptosis antibody array; type: functional, cell-based
A549 [19] = assay: Induction of apoptosis related protein expression in human A549 cells assessed as increase in TNFalpha/beta expression at 20 uM incubated for 12 hrs by apoptosis antibody array; type: functional, cell-based
A549 [20] = assay: Induction of cell cycle arrest in human A549 cells assessed as accumulation at G0/G1 phase at 10 nM by propodium iodide staining based flow cytometric analysis (reference value: 68%); type: functional; in short: as §2
A549 [21] = assay: Induction of apoptosis in human A549 cells assessed as increase in caspase-2 levels at 1 uM incubated for 12 hrs by spectrofluorometry; type: functional, cell-based
A-375 [22] = assay: Induction of mitochondrial membrane potential changes in human A375 cells at 1 uM by JC1 staining based fluorimetry; type: functional, cell-based
In short: (§4)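 Mitochondrial membrane potential was assessed with the ratiometric dye JC1. Depolarization appears as lower red and higher green fluorescence, and the red/green intensity ratio was quantified.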

A-375 [23] = assay: Cytotoxicity in human A375 cells assessed as reduction in cell proliferation at 0.001 to 100 uM incubated for 24 to 48 hrs by BrdU incorporation assay; type: functional, cell-based; in short: as §3
A-375 [24] = assay: Cytotoxicity in human A375 cells assessed as reduction in cell viability incubated for 24 hrs by MTT assay; type: functional, cell-based; conditions: Homo sapiens, A-375, 24 h; read-out: IC50
In short: (§5)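 MTT viability assay on A375 melanoma, A549 lung adenocarcinoma and WI-38 normal lung fibroblast cells after 24 and 48 h treatment. IC50 values are in µM, expressed as mean ± SD.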

A549 [25] = assay: Induction of apoptosis in human A549 cells assessed as increase in caspase-8 levels at 1 uM incubated for 12 hrs by spectrofluorometry; type: functional, cell-based
A549 [26] = assay: Induction of intracellular ROS generation in human A549 cells at 1 uM by DCFDA dye based fluorescence assay relative to control; type: functional
In short: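 Intracellular ROS in A549 cells was measured with the DCFDA probe over 1-100 µM, with paclitaxel as positive control. Readout is fold change in fluorescence intensity relative to untreated control.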

A549 [27] = assay: Cytotoxicity in human A549 cells assessed as reduction in cell viability incubated for 24 hrs by MTT assay; type: functional, cell-based; conditions: Homo sapiens, A549, 24 h; read-out: IC50; in short: as §5
A549 [28] = assay: Induction of apoptosis in human A549 cells assessed as late apoptotic cells level at 1 uM incubated for 24 hrs by FITC-Annexin V staining based assay (reference value: 0.02%); type: functional
A-375 [29] = assay: Induction of apoptosis in human A375 cells assessed as increase in caspase-9 levels at 1 uM incubated for 12 hrs by spectrofluorometry; type: functional, cell-based
A-375 [30] = assay: Inhibition of colony formation in human A375 cells at 1 nM by crystal violet staining based assay; type: functional, cell-based
A549 [31] = assay: Induction of apoptosis related protein expression in human A549 cells assessed as increase in Bad expression at 20 uM incubated for 12 hrs by apoptosis antibody array; type: functional, cell-based
A549 [32] = assay: Induction of mitochondrial membrane potential changes in human A549 cells at 1 uM by JC1 staining based fluorimetry; type: functional, cell-based; in short: as §4
A549 [33] = assay: Induction of cell cycle arrest in human A549 cells assessed as accumulation at G2/M phase at 10 nM by propodium iodide staining based flow cytometric analysis (reference value: 7%); type: functional; in short: as §2
A549 [34] = assay: Induction of apoptosis in human A549 cells assessed as induction of nuclear changes with DNA fragmentation at 1 uM by Hoechst 33342 nuclear staining based assay; type: functional, cell-based; in short: as §1
A549 [35] = assay: Induction of DNA fragmentation in human A549 cells after 4 hrs by agarose gel electrophoresis; type: functional, cell-based
A549 [36] = assay: Induction of apoptosis related protein expression in human A549 cells assessed as increase in p53 expression at 20 uM incubated for 12 hrs by apoptosis antibody array; type: functional, cell-based
A-375 [37] = assay: Induction of apoptosis in human A375 cells at 1 uM incubated for 24 hrs by FITC-Annexin V staining based assay (reference value: 0.03 +/- 0.9%); type: functional

## COc1cc(C2Oc3cc(-c4cc(=O)c5c(O)cc(O)cc5o4)ccc3OC2/C=C2\C(=O)ON=C2c2ccc(Cl)cc2)ccc1O (configuration not stated)
A549 [1]
  Activity: Active
A-375 [2]
  Activity: Active
A549 [3]
  Activity: Active
A549 [4]
  Activity: Active
A549 [5]
  Activity: Active
A-375 [6]
  Activity: Active
A-375 [7]
  Activity: Active
A549 [8]
  Activity: Active
[9]
  Activity: inactive
A549 [10]
  Activity: 13%
A549 [11]
  Activity: Active
A549 [12]
  Activity: Active
A549 [13]
  Activity: Active
A-375 [14]
  Activity: Active
A549 [15]
  Activity: Active
A-375 [16]
  Activity: inactive
A549 [17]
  Activity: Active
A549 [18]
  Activity: inactive
A549 [19]
  Activity: Active
A549 [20]
  Activity: 31%
A549 [21]
  Activity: Active
A-375 [22]
  Activity: Active
A-375 [23]
  Activity: Active
A-375 [24]
  pIC50: 5.92
A549 [25]
  Activity: inactive
A549 [26]
  fold change (FC): >3
A549 [27]
  pIC50: 5.70
A549 [28]
  Activity: 38%
A-375 [29]
  Activity: Active
A-375 [30]
  inhibition: Active
A549 [31]
  Activity: Active
A549 [32]
  Activity: Active
A549 [33]
  Activity: 29%
A549 [34]
  Activity: Active
A549 [35]
  Activity: Active
A549 [36]
  Activity: Active
A-375 [37]
  Activity: 39%

— ChEMBL document CHEMBL4334468, “Exploring Mitochondria-Mediated Intrinsic Apoptosis by New Phytochemical Entities: An Explicit Observation of Cytochrome c Dynamics on Lung and Melanoma Cancer Cells” (J Med Chem, 2019)
